# Measured values published in ChEMBL document CHEMBL3992538, “Hybrids of thienopyrimidinones and thiouracils as anti-tubercular agents: SAR and docking studies” (Eur J Med Chem, 2017).
# Legend:
# [1] = Selectivity index, ratio of GI50 for human PANC1 cells to MIC for active stage of Mycobacterium tuberculosis H37Ra ATCC 25177 infected in human THP1 cells; assay type: toxicity, cell-based; conditions: PANC-1 cells, read-out: Selectivity Index
# Method in brief: (§1)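 Selectivity index is the cytotoxic GI50 against the named human cell line divided by the antimycobacterial value. Activity counted as specific when SI >10.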
# [2] = Selectivity index, ratio of GI50 for human A549 cells to MIC for dormant stage of Mycobacterium tuberculosis H37Ra ATCC 25177; assay type: toxicity; conditions: read-out: Selectivity Index; method in brief: as §1
# [3] = Selectivity index, ratio of GI50 for human PANC1 cells to MIC for active stage of Mycobacterium tuberculosis H37Ra ATCC 25177; assay type: toxicity; conditions: PANC-1 cells, read-out: Selectivity Index; method in brief: as §1
# [4] = Cytotoxicity against human PANC1 cells assessed as growth inhibition by MTT assay; assay type: cell-based; conditions: PANC-1 cells
# Method in brief: (§2)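 MTT assay in duplicate on THP-1 leukaemia, A549 lung adenocarcinoma, PANC-1 pancreatic adenocarcinoma and HeLa cervical carcinoma cells, all obtained from ECCC.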
# [5] = Selectivity index, ratio of GI50 for human A549 cells to MIC for dormant stage of Mycobacterium tuberculosis H37Ra ATCC 25177 infected in human THP1 cells; assay type: toxicity, cell-based; conditions: read-out: Selectivity Index; method in brief: as §1
# [6] = system: Mycobacterium tuberculosis; assay: Antitubercular activity against dormant stage of Mycobacterium tuberculosis H37Ra ATCC 25177 infected in human THP1 cells after 12 days by nitrate reductase assay; assay type: functional; conditions: H37Ra ATCC 25177, 288 h
# Method in brief: (§3)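 Ex vivo test of H37Ra in THP-1 cells by nitrate reductase assay, absorbance read at 540 nm. Active stage incubated 8 days and dormant stage 12 days. H37Ra (ATCC 25177) grown in M. pheli medium to OD 1.0 and subcultured once from -70°C stock.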
# [7] = Selectivity index, ratio of GI50 for human HeLa cells to MIC for active stage of Mycobacterium tuberculosis H37Ra ATCC 25177 infected in human THP1 cells; assay type: toxicity, cell-based; conditions: read-out: Selectivity Index; method in brief: as §1
# [8] = system: Mycobacterium tuberculosis; assay: Antitubercular activity against active stage of Mycobacterium tuberculosis H37Ra ATCC 25177 infected in human THP1 cells after 8 days by nitrate reductase assay; assay type: functional; conditions: H37Ra ATCC 25177, 192 h; method in brief: as §3
# [9] = system: Mycobacterium tuberculosis; assay: Antitubercular activity against dormant stage of Mycobacterium tuberculosis H37Ra ATCC 25177 after 12 days by XTT reduction menadione assay; assay type: functional; conditions: H37Ra ATCC 25177, 288 h
# Method in brief: (§4)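 M. tuberculosis H37Ra (ATCC 25177), grown to log phase (OD 1.0) in M. pheli medium from -70°C stock, subcultured once before inoculation. Incubation 8 days (active) or 12 days (dormant). XRMA read-out as absorbance at 470 nm.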
# [10] = Cytotoxicity against human THP1 cells assessed as growth inhibition by MTT assay; assay type: cell-based; conditions: THP-1 cells; method in brief: as §2
# [11] = system: Mycobacterium tuberculosis; assay: Antitubercular activity against active stage of Mycobacterium tuberculosis H37Ra ATCC 25177 after 8 days by XTT reduction menadione assay; assay type: functional; conditions: H37Ra ATCC 25177, 192 h; method in brief: as §4
# [12] = Selectivity index, ratio of GI50 for human HeLa cells to MIC for active stage of Mycobacterium tuberculosis H37Ra ATCC 25177; assay type: toxicity, cell-based; conditions: read-out: Selectivity Index; method in brief: as §1
# [13] = Cytotoxicity against human A549 cells assessed as growth inhibition by MTT assay; assay type: cell-based; method in brief: as §2
# [14] = Selectivity index, ratio of GI50 for human HeLa cells to MIC for dormant stage of Mycobacterium tuberculosis H37Ra ATCC 25177; assay type: toxicity, cell-based; conditions: read-out: Selectivity Index; method in brief: as §1
# [15] = Cytotoxicity against human HeLa cells assessed as growth inhibition by MTT assay; assay type: cell-based; method in brief: as §2
# [16] = Selectivity index, ratio of GI50 for human HeLa cells to MIC for dormant stage of Mycobacterium tuberculosis H37Ra ATCC 25177 infected in human THP1 cells; assay type: toxicity, cell-based; conditions: read-out: Selectivity Index; method in brief: as §1
# [17] = Selectivity index, ratio of GI50 for human PANC1 cells to MIC for dormant stage of Mycobacterium tuberculosis H37Ra ATCC 25177 infected in human THP1 cells; assay type: toxicity, cell-based; conditions: PANC-1 cells, read-out: Selectivity Index; method in brief: as §1
# [18] = Selectivity index, ratio of GI50 for human A549 cells to MIC for active stage of Mycobacterium tuberculosis H37Ra ATCC 25177 infected in human THP1 cells; assay type: toxicity, cell-based; conditions: read-out: Selectivity Index; method in brief: as §1
# [19] = Selectivity index, ratio of GI50 for human A549 cells to MIC for active stage of Mycobacterium tuberculosis H37Ra ATCC 25177; assay type: toxicity; conditions: read-out: Selectivity Index; method in brief: as §1
# [20] = Selectivity index, ratio of GI50 for human PANC1 cells to MIC for dormant stage of Mycobacterium tuberculosis H37Ra ATCC 25177; assay type: toxicity; conditions: PANC-1 cells, read-out: Selectivity Index; method in brief: as §1
Compound,selectivity ratio [1],selectivity ratio [2],selectivity ratio [3],GI50 [4],selectivity ratio [5],MIC [6],selectivity ratio [7],MIC [8],MIC [9],GI50 [10],MIC [11],selectivity ratio [12],GI50 [13],selectivity ratio [14],GI50 [15],selectivity ratio [16],selectivity ratio [17],selectivity ratio [18],selectivity ratio [19],selectivity ratio [20]
COc1cc(-c2nc(SCCCn3cnc4sc5c(c4c3=O)CCCC5)[nH]c(=O)c2C#N)cc(OC)c1OC,2,4,2,52.8 µg/mL,3,26.1 µg/mL,2,28.8 µg/mL,23.4 µg/mL,97.6 µg/mL,25.4 µg/mL,2,91.4 µg/mL,2,55.7 µg/mL,2,2,3,4,2
CCCCCc1cc2c(=O)n(CCCSc3nc(-c4cc(OC)c(OC)c(OC)c4)c(C#N)c(=O)[nH]3)cnc2s1,> 2,> 8,> 2,72.8 µg/mL,> 10,9.8 µg/mL,3,> 30 µg/mL,12.3 µg/mL,> 100 µg/mL,> 30 µg/mL,3,> 100 µg/mL,6,75.8 µg/mL,8,> 7,> 3,> 3,> 6
CCCCCCc1cc2c(=O)n(CCCSc3nc(-c4cc(OC)c(OC)c(OC)c4)c(C#N)c(=O)[nH]3)cnc2s1,1,10,1,28.1 µg/mL,13,7.1 µg/mL,2,> 30 µg/mL,8.7 µg/mL,54.3 µg/mL,> 30 µg/mL,2,90.2 µg/mL,8,67 µg/mL,9,4,< 3,3,3
CCCCCCCc1cc2c(=O)n(CCCSc3nc(-c4cc(OC)c(OC)c(OC)c4)c(C#N)c(=O)[nH]3)cnc2s1,3,12,3,> 100 µg/mL,13,6.91 µg/mL,3,> 30 µg/mL,7.6 µg/mL,68.2 µg/mL,> 30 µg/mL,3,90.5 µg/mL,10,76.1 µg/mL,11,> 14,< 3,3,> 13
CCCc1cc2c(=O)n(CCCSc3nc(-c4cc(OC)c(OC)c(OC)c4)c(C#N)c(=O)[nH]3)cnc2s1,> 3,> 5,> 3,> 100 µg/mL,> 8,11.9 µg/mL,2,> 30 µg/mL,19.1 µg/mL,> 100 µg/mL,> 30 µg/mL,2,> 100 µg/mL,3,52.5 µg/mL,4,> 8,> 3,> 3,> 5
